Among all 2,500 compounds or so, about 460 (18%) were called active.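 Rule for the calls: active = mean activation above a cutoff of low control average plus 3 SD from the earlier screen (cut at about 12% in these data); inactive = the rest.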 A selection follows.
experiment: compound fluorescence interference without thin filaments, confirmation, artefact control for cardiac RTF calcium sensitizer project, biochemical (AID 504382); settings: IANBD fluorescence interference counterscreen, buffer, EC20 Ca2+; at 7.2 µM; stronger effect = higher value; scaled: EC20 calcium 0, EC100 calcium 100
Method in brief: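 Medium: MOPS/KCl/MgCl2/EGTA/NTA/DTT buffer, pH 7.2 | Reagent: EC20 calcium, 0.472 mM | Compound dosing: 7.2 µM single dose | Times: 15 min compound exposure at 25 °C | Signal: Fluorescence, 480/540 nm | Measure: Interference relative to controls | Repeats: Triplicate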

| SMILES | fluorescence artifact activation |
| --- | --- |
| Cc1cccn2c(=O)c(/C=C3\SC(=S)NC3=O)c(NCCCN3CCOCC3)nc12 | 21.4% (active) |
| COc1ccc(N=C2NC(=O)S/C2=C\c2ccc(N(C)C)cc2)cc1 | 9.11% (inactive) |
| Cc1cnc(C(=O)Nc2nnc(SCc3c(Cl)cccc3Cl)s2)cn1 | 1.18% (inactive) |
| Cc1ccc(NC2OC(C(O)CO)C(O)C2O)cc1[N+](=O)[O-] (stereo not drawn) | 5.79% (inactive) |
| COc1ccc(CN2CCC(=O)N([C@H](CO)c3ccccc3)CC2)cc1 | 6.01% (inactive) |
| CC(=O)Nc1sc2c(c1-c1nc3ccccc3s1)CN(C(C)C)CC2 | -0.08% (inactive) |
| Cn1c(C(=O)NCCCN2CCCCCC2)cc2c(=O)n(C)c3ccccc3c21 | 3.34% (inactive) |
| CCOC(=O)c1c(C)oc2c1c(C=NCCO)c(O)c1ccccc12 | 0.07% (inactive) |
| CN1C/C(=C\c2ccc(N3CCOCC3)cc2)C(=O)/C(=C/c2ccc(N3CCOCC3)cc2)C1 | 0.12% (inactive) |
| CCN1CC=C2C(C#N)=C(N)C(C#N)(C#N)C(c3cc(Cl)ccc3Cl)C2C1 (stereo not drawn) | 95% (active) |
| CCCN1C(=O)c2cccc3c(N4CCCCC4)ccc(c23)C1=O | 0.47% (inactive) |
| CN(C)c1ccc(/C=C(\C#N)C(=O)c2ccccc2)cc1 | 0.22% (inactive) |
| O=C(CSc1n[nH]c(-c2cccs2)n1)N1CCOCC1 | -0.05% (inactive) |
| CCOC(=O)c1[nH]c2ccc(OCC)cc2c1CCCN1C(=O)c2ccccc2C1=O | 87.1% (active) |
| O=C(CCN1C(=O)/C(=C/c2cccs2)SC1=S)NNC(=O)c1cccc(O)c1 | -0.08% (inactive) |
| COc1ccc(NC(=O)CSc2ccc3c4c(cccc24)C(=O)c2ccccc2-3)cc1 | 0.08% (inactive) |
| CCNC(=S)NNC(=O)CCn1cc(C)cn1 | -0.01% (inactive) |
| COc1ccc(/C=C2\SC(=O)N(CCC(=O)N3CCN(C)CC3)C2=O)cc1 | -0.03% (inactive) |
| O=C(CN1CCN(c2ccccc2F)CC1)NCc1ccc(Cl)cc1 | 0.16% (inactive) |
| CN1C(=O)/C(=C\c2ccc(N(C)C)cc2)OC1=S | 57.7% (active) |
| O=C1CCc2cc(S(=O)(=O)NC3CCCCC3)ccc2N1 | -0.07% (inactive) |
| C=CCOc1ccccc1CNc1cccc(F)c1 | 1.22% (inactive) |

| SMILES | fluorescence artifact activation |
| --- | --- |
| CC1=Nc2ccccc2/C1=C\c1nc(-c2ccc(C(F)(F)F)cc2)oc1O | -0.02% (inactive) |
| O=C(C1=NN(c2ccccc2)C2C(=O)N(c3cccc(Cl)c3)C(=O)C12)c1ccccc1 (stereo not drawn) | 9.7% (inactive) |
| Cn1nnnc1SCCOc1ccc(C#N)cc1 | -0.03% (inactive) |
| CC1=CC=CN2CC(O)CN=C12 (stereo not drawn) | 3.77% (inactive) |
| Cc1cccc(CSc2ccc(-c3ccco3)nn2)c1 | 0.5% (inactive) |
| Brc1ccc(-c2noc(-c3ccccn3)n2)o1 | 0.61% (inactive) |
| O=C(O)CN1C(=O)/C(=C\c2cn(CC(=O)N3CCOCC3)c3ccccc23)SC1=S | 4.83% (inactive) |
| CCOC(=O)/C(=C/C=C1\Sc2ccccc2N1CC)C(C)=O | 51.3% (active) |
| CCCc1cc(=O)[nH]c(SCC)n1 | 0.11% (inactive) |
| COc1cc(C2C=C(c3cccs3)Nc3ncnn32)cc(OC)c1OC (stereo not drawn) | 0.2% (inactive) |
| CN(Cc1ccccc1)C(=O)N1CCOCC1 | 0.11% (inactive) |
| CC1=C(C(=O)OCCCCCl)C(c2cc3c(cc2Br)OCO3)NC(=O)N1 (stereo not drawn) | -0.02% (inactive) |
| Fc1ccc(CNCc2ccc(Br)cc2)cc1 | 0.02% (inactive) |
| CCCCCC(C)NC(=S)NC(=O)c1cc(S(=O)(=O)N2CCOCC2)ccc1C (stereo not drawn) | 0.05% (inactive) |
| Cc1c(N2C(=O)/C(=C\c3ccc(N(C)C)cc3)N(C)C2=S)c(=O)n(-c2ccccc2)n1C | 0.17% (inactive) |
| CCCCCCCCOc1ccc(C2OC34CCCCC3C(C#N)(C#N)C2(C#N)C(=N)O4)cc1 (stereo not drawn) | 4.01% (inactive) |
| O=C(CCC1CCCN(C(=O)C2=CCCC2)C1)N1CCN(c2ccccn2)CC1 (stereo not drawn) | -0.04% (inactive) |
| C[n+]1ccc(/C=C/c2c[nH]c3ccccc23)cc1 | 57.3% (active) |
| CCn1c(SCC(=O)c2ccc(Cl)cc2)nnc1C(C)C | 2.06% (inactive) |
| CCC(CC)C(=O)c1c[nH]c(C(=O)N2CCN(c3ccccc3F)CC2)c1 | 17% (active) |
| CCOc1ccccc1N1CCN(CC(=O)c2c(N)n(C)c(=O)n(C)c2=O)CC1 | 2.53% (inactive) |
| C=CCn1c(C)cc(-c2csc(N)n2)c1C | 2.95% (inactive) |

| SMILES | fluorescence artifact activation |
| --- | --- |
| COC(=O)c1ccc2c(c1)NC1=C(C(=O)CC(C)(C)C1)C(c1ccncc1)N2 (stereo not drawn) | 0.26% (inactive) |
| CCOc1ccc(-c2ncncc2-c2ccccc2OC)c(O)c1 | 0.08% (inactive) |
| Cc1cc(C)n(C2CCCCC2OC(=O)CCc2ccccc2)n1 (stereo not drawn) | 13% (active) |
| COC(=O)c1c(NC(=O)CN2CCN(c3cccc(Cl)c3)CC2)sc(C)c1C | 0.21% (inactive) |
| C=CCOc1ccc(C2C(C(=O)c3cccs3)=C(O)C(=O)N2c2nnc(C)s2)cc1 (stereo not drawn) | 0.1% (inactive) |
| N#C/C(=C/c1ccc(N2CCOCC2)o1)c1ccc(Cl)cc1 | 0% (inactive) |
| COC(=O)c1c(-c2ccc(OC)c(OC)c2)csc1N | 0% (inactive) |
| Cc1ccc(C)c(N2CCN(C(=O)c3cc4ccccn4n3)CC2)c1 | 4.58% (inactive) |
| Cc1ccccc1NC(=S)Nc1ccc(Br)cc1 | -0.08% (inactive) |
| Cc1ccc(CNc2cccnc2)cc1 | 0.43% (inactive) |
| COc1ccc(Br)cc1S(=O)(=O)Nc1ncccc1C | 24.7% (active) |
| N#Cc1c(-c2ccccc2F)cc(C2CC2)nc1SCC(=O)c1cccs1 | 0.28% (inactive) |
| O=C1NC(c2ccco2)Nc2sc3c(c21)CCN(Cc1ccccc1)C3 (stereo not drawn) | 0.37% (inactive) |
| Oc1sc(C=Nc2ccccc2)c2ccccc12 | -0.05% (inactive) |
| CN(N=Nc1ccc([N+](=O)[O-])cc1)c1ccccc1 | 7.25% (inactive) |
| O=C1c2ccccc2-c2onc3ccc(N4CCCC4)c1c23 | 0.15% (inactive) |
| CC1CC(C)CN(CCOCCSc2ccccc2)C1 (stereo not drawn) | 28.4% (active) |
| Cc1ccc(C(=O)Nc2ccc3c(c2)ncn3C)cc1 | 2.41% (inactive) |
| CCN(CC)c1ccc(/C=C2\SC(N)=NC2=O)cc1 | 18.7% (active) |
| O=C(O)C1=C[C@H](c2ccccc2)C[C@H](OCc2ccc(CO)cc2)O1 | 0.07% (inactive) |
| C=CCn1c(SCC(=O)Nc2nccs2)nnc1-c1ccco1 | 0.29% (inactive) |
| CC(=O)c1ccc(NC(=O)CN2C(=O)/C(=C/C=C/c3ccccc3)SC2=S)cc1 | 0.03% (inactive) |

| SMILES | fluorescence artifact activation |
| --- | --- |
| COc1ccc(C(=O)/C=C/c2cn(CC(O)CN3CCN(C)CC3)c3ccccc23)cc1OC (stereo not drawn) | 18.9% (active) |
| O=C(COC(=O)C1CCC1)NCc1ccccc1 | 82.9% (active) |
| COc1ccc2c(c1)c(/C=C/c1cc[n+](C)cc1)cn2C | 0.08% (inactive) |
| Cc1ccc(N2C3=C(C(=O)CC(C)(C)C3)C(c3cn(C)nc3C)C3=C2CC(C)(C)CC3=O)cc1 | 8.85% (inactive) |
| Cc1nnc(NC(=O)CSc2ncnc3c2cnn3-c2ccccc2C)s1 | 2.39% (inactive) |
| O=C(Nc1nc(-c2nc3ccccc3s2)cs1)C1COc2ccccc2O1 (stereo not drawn) | 11.1% (inactive) |
| CCCN1C(=O)/C(=C\C=C2\N(CC)c3ccccc3C2(C)C)SC1=S | 0.28% (inactive) |
| CCN1CCN(Cc2c(O)ccc3c2O/C(=C\c2ccccc2)C3=O)CC1 | 2.91% (inactive) |
| CCc1ccc(C(=O)NNc2ccccc2F)cc1 | 1.03% (inactive) |
| CC(C)c1ccc(C2c3[nH]c4ccccc4c3C[C@H]3C(=O)N(c4ccccc4C(=O)N4CCC(C(=O)O)CC4)C(=O)N23)cc1 (stereo partly drawn) | 0.07% (inactive) |
| COc1ccc(N2CCN(C(=O)c3ccc(OCC4CCCO4)cc3)CC2)cc1 (stereo not drawn) | 23.9% (active) |
| O=C(O)CCCN1C(=O)/C(=C/c2cn(-c3ccccc3)nc2-c2cccs2)SC1=S | 54.1% (active) |
| Cc1ccc(NC(=O)CN(C)C(=O)COC(=O)COc2ccc(C#N)cc2)cc1 | 0.42% (inactive) |
| O=C(Nc1ccccc1)NC1CS(=O)(=O)CC1O (stereo not drawn) | 32.8% (active) |
| COC(=O)C[n+]1cccc2ccccc21 | 81.3% (active) |
| CC(C)c1ccc(N2C(=O)/C(=C/N(C)C)SC2=S)cc1 | 18.9% (active) |
| CSc1nnnn1-c1c(C)cc(C)cc1C | 0.04% (inactive) |
| Cc1cc(/C=C2\NC(=S)N(C)C2=O)ccc1N1CCCC1 | 2.17% (inactive) |
| CC(=O)C1=C(C)N(Cc2ccccc2)C(=O)N[C@@H]1c1cccc(C(F)(F)F)c1 | -0.08% (inactive) |
| Cc1onc(-c2ccccc2)c1C(=O)Nc1nc(-c2cc(F)ccc2F)cs1 | 0.13% (inactive) |
| COc1ccccc1N1C(C)=CC(=C(C#N)c2nc3ccccc3s2)C=C1C | 0.18% (inactive) |
| COc1cc(OC)cc(C(=O)N(Cc2ccco2)c2c(N)n(Cc3ccccc3)c(=O)[nH]c2=O)c1 | 0.01% (inactive) |

Source: PubChem BioAssay AID504382 (The Scripps Research Institute Molecular Screening Center, 2011)
